Assay outcomes: PubChem BioAssay, Johns Hopkins Ion Channel Center
This is a sample that favours compounds with a hit; in the whole collection about 3% have one here.
TRPC6 act: mouse TRPC6 channel activation; Q61143; actives 0.13% (n = 310,000); HEK293-TRPC6 membrane potential dye fluorescence; active compounds read high; B-score at 10 µM;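 active = B-score of the integrated fluorescence ratio above library mean plus 3 SD, and starting fluorescence ratio within library mean plus 5 SD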;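 also: higher score means more depolarization so channel activation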
TRPC4 block: blocks the mouse TRPC4 cation channel; Q9QUQ5; B-score at 10 µM; actives 0.39% (n = 300,000); HEK293 TRPC4beta/mu-opioid, DAMGO-evoked Fluo4 calcium flux; active compounds read low;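 active = B-score over 3 SD under the library average, no early fluorescence shift, positive overall ratio signal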
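Assay system: HEK293 cells with stable TRPC4beta plus mu-opioid receptor expression. Dosing: single dose. Measured by: Fluo4 Ca2+ flux fluorescence. Also added: DAMGO in two steps, submaximal then maximal. Read-out: B score from integrated Fluo4 fluorescence ratio.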
Kir21 block: inhibitors of mouse Kir2.1 inward-rectifier potassium channel; HEK293-Kir2.1, FluxOR thallium flux fluorescence; active compounds read low; B-score at 10 µM; actives 0.85% (n = 310,000);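 active = fluorescence ratio B-score at or below minus 3 SD of library scores, with starting-brightness B-score within 2 SD, cut at about -4.2 in these data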;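 also: channel flux triggered by added potassium and thallium sulfate stimulus; B-score of peak minus minimum fluorescence over baseline after thallium stimulus; more negative B-score means stronger Kir2.1 block with less thallium influx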
Target sequence (P35561 whole entry, looked up): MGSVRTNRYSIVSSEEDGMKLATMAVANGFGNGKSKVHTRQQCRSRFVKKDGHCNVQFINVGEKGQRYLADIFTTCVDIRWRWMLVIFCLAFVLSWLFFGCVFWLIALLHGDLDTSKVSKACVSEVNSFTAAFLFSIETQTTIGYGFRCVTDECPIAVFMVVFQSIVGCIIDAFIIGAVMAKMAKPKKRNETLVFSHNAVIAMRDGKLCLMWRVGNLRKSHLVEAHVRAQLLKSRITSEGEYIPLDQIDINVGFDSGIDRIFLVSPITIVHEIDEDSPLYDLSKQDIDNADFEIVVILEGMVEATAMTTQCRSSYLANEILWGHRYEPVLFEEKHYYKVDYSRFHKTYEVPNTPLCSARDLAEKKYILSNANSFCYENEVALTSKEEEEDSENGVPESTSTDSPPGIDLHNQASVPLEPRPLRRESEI
TRPC4 act: TRPC4 (mouse) channel activation; HEK293 TRPC4beta/mu-opioid, Fluo4 calcium fluorescence; active compounds read high; B-score at 10 µM; actives 0.49% (n = 310,000); AID 2237;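 active = B-score above 5 SD of library B-scores, and initial fluorescence ratio not above library mean plus 5 SD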;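 also: positive B-score marks a calcium rise read as TRPC4 activation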
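Assay system: HEK293 stable line with TRPC4beta plus mu-opioid receptor; schedule: 45 min room-temperature Fluo4 loading, 110 s read; technique: kinetic Fluo4 calcium fluorescence; evaluation: integrated baseline-normalised fluorescence ratio, converted to per-well B score; controls: buffer (low) and maximal DAMGO (high)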
TRPC6 inhibitor: mouse TRPC6 channel inhibition; Q61143; HEK293-TRPC6, membrane potential dye, ACh-evoked depolarization; active compounds read low; B-score at 10 µM; actives 1.1% (n = 310,000); AID 2553;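 active = B-score under library mean minus 3 SD, initial fluorescence not abnormally high, positive integrated signal ratio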;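 also: B-score derived from integrated fluorescence ratio over the kinetic read; more negative B-score means stronger inhibition of depolarization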
TRPC4 PAM: allosterically enhances the mouse TRPC4 cation channel | AID 2227 | actives 0.42% (n = 310,000) | B-score at 10 µM | HEK293 TRPC4beta/mu-opioid, DAMGO EC20, Fluo-4 Ca2+ flux; active compounds read high;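 active = B-score of calcium response area above 5 SD of library B-scores, with initial fluorescence ratio within 5 SD of library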
HEK293 TRPC6 ctr: counter-screen for TRPC6 modulators: effect in parental HEK293 cells | shares compounds with TRPC6 inhibitor | membrane potential dye fluorescence | membrane potential signal change, % at 10 µM | actives 51% (n = 2,400) | AID 488924;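 active = membrane potential signal moves up or down beyond 5 SD from buffer-only wells, on both duplicate plates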
HEK293 MPD ctr 2: second counter-screen for TRPC6 modulators: effect in parental HEK293 cells; shares compounds with TRPC6 inhibitor; membrane potential dye fluorescence; after compound, maximal acetylcholine stimulation; inhibition, % at 10 µM; actives 14% (n = 2,400); AID 488926;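 active = membrane potential signal drops by more than 5 SD from the mean control signal, in both duplicate plates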
TRPC4 ctr mod: tests whether TRPC6 modulators also affect mouse TRPC4; percent change from control (negative = decrease, positive = increase), % at 10 µM; HEK293 TRPC4/mu-opioid, membrane potential fluorescence; AID 488927; shares compounds with TRPC6 inhibitor; actives 69% (n = 2,400);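 active = membrane potential signal moved up or down beyond 5 SD of buffer control wells, in both duplicate plates, actives on both sides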
TRPC4 ctr inh 2: second check of whether TRPC6 modulators also affect mouse TRPC4; actives 55% (n = 2,400); HEK293 TRPC4/mu-opioid, membrane potential dye fluorescence; stimulated with maximal-effect DAMGO; shares compounds with TRPC6 inhibitor; inhibition, % at 10 µM;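 active = drop in membrane potential signal beyond 5 SD of the control wells in both duplicate plates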;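 also: TRPC4 counter screen for TRPC6 hits run under conditions tuned for TRPC6 not TRPC4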
TRPC6 inh conf: mouse TRPC6 inhibitor confirmation; actives 43% (n = 3,300); shares compounds with TRPC6 inhibitor; inhibition, % at 10 µM; HEK293-TRPC6, membrane potential dye, ACh-evoked depolarization;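 active = fluorescence ratio falls more than 5 SD below the full-stimulation control mean, in both duplicate runs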;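 also: integrated fluorescence ratio of peak minus minimum over baseline after agonist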
TRPC6 act conf: confirmation of mouse TRPC6 activators; activation, % at 10 µM; HEK293-TRPC6 membrane potential dye fluorescence, FDSS; actives 11% (n = 2,800); shares compounds with TRPC6 inhibitor; AID 488961;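 active = ratio signal rise beyond 5 SD above unstimulated control wells' mean, seen in both duplicate runs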
Of the large screens only hits and unclear results are named; the others gave an inactive call (follow-up assays come after a bar, where shown).

CCOC(=O)C1(C)/C(=N/Nc2ccccc2Cl)C(=O)C(=O)N1c1ccccc1 (stereo not drawn)	TRPC6 inhibitor -5.06 | HEK293 TRPC6 ctr -76.5% | HEK293 MPD ctr 2 inactive | TRPC4 ctr mod -21.0% | TRPC4 ctr inh 2 48.5% | TRPC6 inh conf inactive | TRPC6 act conf inactive
CCCOc1ccc(C(=O)NNC(=S)NC(C)=O)cc1	none
COc1ccc(CN(C(=O)CN2C(=O)COc3ccccc32)C2CCCC2)c(OC)c1	TRPC6 act 12 | HEK293 TRPC6 ctr 319% | HEK293 MPD ctr 2 inactive | TRPC4 ctr mod inactive | TRPC4 ctr inh 2 inactive | TRPC6 inh conf inactive | TRPC6 act conf inactive
CCCCOc1ccc(C2=CSC3=NCCN23)cc1[N+](=O)[O-]	TRPC6 inhibitor -5.1 | HEK293 TRPC6 ctr -75% | HEK293 MPD ctr 2 inactive | TRPC4 ctr mod -20% | TRPC4 ctr inh 2 44% | TRPC6 inh conf 44% | TRPC6 act conf inactive
Cc1ccc(S(=O)(=O)N(C)c2ccc(C(=O)Nc3c(C)n(C)n(-c4ccccc4)c3=O)cc2)cc1	none
O=C1CC(C(=O)N2CCN(c3ccccc3O)CC2)CN1Cc1ccccc1 (stereo not drawn)	none
CC(=O)N1[C@H](C)C=C[C@]1(Cc1ccccc1)C(=O)NCCN1CCOCC1	none
COc1ccc(NC(=O)Nc2c(C)n(C)n(-c3ccccc3)c2=O)c(OC)c1	TRPC6 inhibitor -5 | HEK293 TRPC6 ctr inactive | HEK293 MPD ctr 2 inactive | TRPC4 ctr mod inactive | TRPC4 ctr inh 2 inactive | TRPC6 inh conf inactive | TRPC6 act conf inactive
Oc1ccc(Cl)cc1-c1cc(-c2cccc(Br)c2)n[nH]1	none
Cc1oc2cc3oc(=O)c(CCC(=O)N[C@H](C(=O)O)C(C)C)c(C)c3cc2c1C	none
CN(C)CCCn1c(SCC(=O)Nc2sc3c(c2C#N)CCCC3)nnc1-c1ccncc1	TRPC6 act 16.3 | HEK293 TRPC6 ctr 187.0% | HEK293 MPD ctr 2 inactive | TRPC4 ctr mod 27.5% | TRPC4 ctr inh 2 inactive | TRPC6 inh conf inactive | TRPC6 act conf 76.5%
COc1ccc(C(=O)NCc2nnc(SCC(=O)NCCc3ccccc3)o2)cc1	none
Cc1ccccc1OCC(=O)O/N=C(\N)c1ccncc1	none
CCc1nc(C)c(C(=O)N2CCCC(C(=O)Nc3cccc(-c4cccc(C)c4)c3)C2)o1 (stereo not drawn)	none
COc1ccc(-n2ncc3c2CC(C)(C)CC3NC(=O)c2c(C)cc(=O)oc2C)cc1 (stereo not drawn)	none
C(=N\n1cnnc1)/c1ccc2ncccc2c1	TRPC6 inhibitor -7.7 | HEK293 TRPC6 ctr -280% | HEK293 MPD ctr 2 inactive | TRPC4 ctr mod -37% | TRPC4 ctr inh 2 50% | TRPC6 inh conf inactive | TRPC6 act conf inactive
CCNC(=S)N1CCN(C(c2ccccc2)c2ccccc2)CC1	TRPC4 act 68, TRPC6 inhibitor -5.2 | HEK293 TRPC6 ctr inactive | HEK293 MPD ctr 2 inactive | TRPC4 ctr mod 66% | TRPC4 ctr inh 2 74% | TRPC6 inh conf inactive | TRPC6 act conf inactive
O=C1CCC(c2ccccc2)(C2CCN(Cc3ccccc3)CC2)C(=O)N1 (stereo not drawn)	TRPC6 inhibitor -6.29 | HEK293 TRPC6 ctr 95.5% | HEK293 MPD ctr 2 84.5% | TRPC4 ctr mod 20.5% | TRPC4 ctr inh 2 35.0% | TRPC6 inh conf 74.5%
O=C1/C(=C/c2cccc(O)c2)SC(=S)N1CC1CCCO1 (stereo not drawn)	none
